# The source made the active and inactive calls. No cut-off for these calls is given here.
# Key:
# [1] = Cytotoxicity against human HuH7 cells assessed as growth inhibition; type: cell-based, Huh-7
# Procedure, shortened: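 Compound toxicity is measured as inhibition of Huh-7 cell growth, run in parallel with the HCVcc infection assay. CC50 comes from 10-point dose-response curves, done in duplicate with quadruplicate measurements.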
# [2] = Selectivity index, ratio of CC50 for human HuH7 cells to EC50 for 1 MOI of HCV genotype 2 infected in human HuH7 cells; design: species or system Huh-7
# Procedure, shortened: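 The SI is CC50 divided by EC50. Both values come from 10-point dose-response curves (duplicates, quadruplicate measurements) in Huh-7 cells. CC50 is from cell growth inhibition.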
# [3] = system: Hepatitis C virus; assay: Antiviral activity against 1 MOI of HCV genotype 2 infected in human HuH7 cells assessed as inhibition of viral RNA replication after 72 hrs by confocal microscopy; type: functional, organism-based, Hepacivirus hominis; settings: genotype 2, Huh-7, 72 h
# Procedure, shortened: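 Reporter virus is cell-culture-adapted full-length JFH-1 with GFP inserted in NS5A domain III; GFP fluorescence tracks viral RNA replication. Serially diluted compound added to naïve Huh-7 cells, then infected with HCVcc at MOI 1. Live cells imaged by automated confocal microscopy at 72 h post-infection. EC50 from 10-point dose-response curves, run in duplicate with quadruplicate measurements.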
# [4] = Solubility of the compound at pH 7.4; type: physicochemical; settings: buffer
# [5] = system: Hepatitis C virus; assay: Antiviral activity against HCV genotype 2 by replicon assay; type: functional, organism-based, Hepacivirus hominis
# [6] = system: Hepatitis C virus; assay: Antiviral activity against HCV genotype 1 expressing envelope protein at 1 uM; type: functional, organism-based; settings: Hepacivirus hominis
# [7] = Half life in rat liver microsomes; type: ADME, Microsome
# [8] = Half life in human liver microsomes; type: ADME, Microsome
Structure (SMILES),CC50 [1],Ratio CC50/EC50 [2],EC50 [3],solubility [4],EC50 [5],Activity [6],half-life [7],half-life [8]
COCCCNc1cc(C)nc2c(-c3ccc(C)cc3)c(C)nn12,19 µM,8.3,2.3 µM,,,,,
Cc1ccc(-c2c(C)nn3c(NC4CCN(C)CC4)cc(C)nc23)cc1,18 µM,18,1 µM,,,,,
Cc1cc(NC2CCN(C(C)C)CC2)n2nccc2n1,12 µM,1,12 µM,,,,,
Cc1ccc(-c2c(C)nn3c(NCCN(C)C)cc(C(F)(F)F)nc23)cc1,15 µM,2.1,7.2 µM,,,,,
Cc1ccc(-c2c(C)nn3c(NC4CCN(C(C)C)CC4)cc(C)nc23)cc1,8.8 µM,31,0.28 µM,73 µM,Not Active,inactive,> 1 h,> 1 h
Cc1ccc(-c2c(C)nn3c(NCc4cccnc4)c4c(nc23)CCCC4)cc1,8.7 µM,3.1,2.8 µM,,,,,
Cc1ccc(-c2c(C)nn3c(NCCCN(C)C)cc(C)nc23)cc1,22 µM,41,0.54 µM,76 µM,,inactive,0.373 h,> 1 h
Cc1ccc(-c2c(C)nn3c(NCCc4ccccc4)cc(C)nc23)cc1,5.2 µM,1,5.3 µM,,,,,
